Laboratory results published in ChEMBL document CHEMBL3865784 (Eur J Med Chem, 2016).

Experiments:
V79 [1] = test: Selectivity index, ratio of IC50 for NQO1-deficient chinese hamster V79 cells to IC50 for human MDA-MB-435 cells overexpressing NQO1
Method in brief: (§1)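 Selectivity index is IC50 in the normal cells divided by IC50 in the cancer line. Normal cells: V79 and L929 in DMEM, PBMC in RPMI with phytohaemagglutinin. Cancer lines in RPMI with 10% FBS, seeded at 0.1 × 10^6 (HL-60) or 0.7 × 10^5 cells/well (solid tumors). Absorbance 550 nm; nonlinear regression.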

SF-295 [2] = test: Selectivity index, ratio of IC50 for NQO1-deficient human PBMC to IC50 for human SF295 cells overexpressing NQO1; method in brief: as §1
OVCAR-8 [3] = test: Selectivity index, ratio of IC50 for NQO1-deficient human PBMC to IC50 for human OVCAR8 cells overexpressing NQO1
Method in brief: (§2)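 Selectivity index is IC50 in the normal cells divided by IC50 in the cancer line. All IC50s come from 72 h MTT assays. Normal cells: V79 and L929 in DMEM, PBMC in RPMI with phytohaemagglutinin. Cancer lines in RPMI with 10% FBS, seeded at 0.1 × 10^6 (HL-60) or 0.7 × 10^5 cells/well (solid tumors). Absorbance 550 nm; nonlinear regression.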

Mus musculus = organism: Mus musculus; test: Cytotoxicity against NQO1-deficient mouse L929 cells assessed as reduction in cell viability after 72 hrs by MTT assay; type: toxicity, cell-based; details: l929
OVCAR-8 [4] = test: Selectivity index, ratio of IC50 for NQO1-deficient chinese hamster V79 cells to IC50 for human OVCAR8 cells overexpressing NQO1; method in brief: as §2
[5] = Cytotoxicity against human SF295 cells overexpressing NQO1 assessed as reduction in cell viability after 72 hrs by MTT assay; type: functional, cell-based; details: SF-295, 72 h
[6] = Cytotoxicity against NQO1-deficient chinese hamster V79 cells assessed as reduction in cell viability after 72 hrs by MTT assay; type: toxicity, cell-based, Cricetulus griseus; details: v79
L929 [7] = test: Selectivity index, ratio of IC50 for NQO1-deficient mouse L929 cells to IC50 for human SF295 cells overexpressing NQO1; method in brief: as §1
SF-295 [8] = test: Selectivity index, ratio of IC50 for NQO1-deficient chinese hamster V79 cells to IC50 for human SF295 cells overexpressing NQO1; method in brief: as §1
HL-60 [9] = test: Selectivity index, ratio of IC50 for NQO1-deficient human PBMC to IC50 for NQO1-deficient human HL60 cells; method in brief: as §1
[10] = Selectivity index, ratio of IC50 for NQO1-deficient human PBMC to IC50 for human MDA-MB-435 cells overexpressing NQO1; method in brief: as §1
L929 [11] = test: Selectivity index, ratio of IC50 for NQO1-deficient mouse L929 cells to IC50 for human MDA-MB-435 cells overexpressing NQO1; method in brief: as §1
[12] = Cytotoxicity against human PC3 cells overexpressing NQO1 assessed as reduction in cell viability after 72 hrs by MTT assay; type: functional, cell-based; details: PC-3, 72 h
[13] = Cytotoxicity against NQO1-deficient human PBMC assessed as reduction in cell viability after 72 hrs by MTT assay; type: toxicity, cell-based; details: pbmc
[14] = Cytotoxicity against NQO1-deficient human HL60 cells assessed as reduction in cell viability after 72 hrs by MTT assay; type: functional, cell-based; details: HL-60, 72 h
Method in brief: (§3)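 Cancer lines from NCI, grown in RPMI 1640 with 10% FBS, 2 mM L-glutamine, penicillin/streptomycin, 37 °C, 5% CO2; seeded 0.1 × 10^6 cells/well (HL-60) or 0.7 × 10^5 cells/well (solid tumours). Compounds in DMSO, final 0.1% v/v; DMSO vehicle as negative control.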

L929 [15] = test: Selectivity index, ratio of IC50 for NQO1-deficient mouse L929 cells to IC50 for NQO1-deficient human HL60 cells; type: functional; method in brief: as §1
[16] = Cytotoxicity against human OVCAR8 cells overexpressing NQO1 assessed as reduction in cell viability after 72 hrs by MTT assay; type: functional, cell-based; details: OVCAR-8, 72 h; method in brief: as §3
V79 [17] = test: Selectivity index, ratio of IC50 for NQO1-deficient chinese hamster V79 cells to IC50 for human PC3 cells overexpressing NQO1; method in brief: as §1
L929 [18] = test: Selectivity index, ratio of IC50 for NQO1-deficient mouse L929 cells to IC50 for human OVCAR8 cells overexpressing NQO1; method in brief: as §1
L929 [19] = test: Selectivity index, ratio of IC50 for NQO1-deficient mouse L929 cells to IC50 for human PC3 cells overexpressing NQO1; method in brief: as §1
HL-60 [20] = test: Selectivity index, ratio of IC50 for NQO1-deficient chinese hamster V79 cells to IC50 for NQO1-deficient human HL60 cells; type: functional; method in brief: as §1
[21] = Cytotoxicity against human MDA-MB-435 cells overexpressing NQO1 assessed as reduction in cell viability after 72 hrs by MTT assay; type: functional, cell-based; details: MDA-MB-435, 72 h; method in brief: as §3
PC-3 = test: Selectivity index, ratio of IC50 for NQO1-deficient human PBMC to IC50 for human PC3 cells overexpressing NQO1; method in brief: as §1
[22] = Cytotoxicity against human HCT116 cells expressing NQO1 assessed as reduction in cell viability after 72 hrs by MTT assay; type: functional, cell-based; details: HCT-116, 72 h; method in brief: as §3
HCT-116 [23] = test: Selectivity index, ratio of IC50 for NQO1-deficient mouse L929 cells to IC50 for human HCT116 cells expressing NQO1; method in brief: as §2
HCT-116 [24] = test: Selectivity index, ratio of IC50 for NQO1-deficient chinese hamster V79 cells to IC50 for human HCT116 cells expressing NQO1; method in brief: as §2
HCT-116 [25] = test: Selectivity index, ratio of IC50 for NQO1-deficient human PBMC to IC50 for human HCT116 cells expressing NQO1; method in brief: as §2

O=C1C(=O)c2ccccc2C2=C1CC(Cn1cc(C[Se]c3ccccc3)nn1)O2 (stereo unspecified)
Ratio IC50 (V79 [1]): 1.5
Ratio IC50 (SF-295 [2]): 5.9
Ratio IC50 (OVCAR-8 [3]): 18.7
IC50 (Mus musculus): 620 nM
Ratio IC50 (OVCAR-8 [4]): 6.2
IC50 [5]: 220 nM
IC50 [6]: 440 nM
Ratio IC50 (L929 [7]): 2.8
Ratio IC50 (SF-295 [8]): 2
Ratio IC50 (HL-60 [9]): 10
Ratio IC50 [10]: 4.5
Ratio IC50 (L929 [11]): 2.1
IC50 [12]: 240 nM
IC50 [13]: 1310 nM
IC50 [14]: 130 nM
Ratio IC50 (L929 [15]): 4.7
IC50 [16]: 70 nM
Ratio IC50 (V79 [17]): 1.8
Ratio IC50 (L929 [18]): 8.8
Ratio IC50 (L929 [19]): 2.5
Ratio IC50 (HL-60 [20]): 3.3
IC50 [21]: 290 nM
Ratio IC50 (PC-3): 5.4

O=C1C2=C(OC(Cn3cc(C[Se]c4ccccc4)nn3)C2)C(=O)c2ccccc21 (stereo unspecified)
Ratio IC50 (V79 [1]): 3.2
Ratio IC50 (SF-295 [2]): 2.8
Ratio IC50 (OVCAR-8 [3]): 3
IC50 (Mus musculus): 2150 nM
Ratio IC50 (OVCAR-8 [4]): 2.2
IC50 [5]: 980 nM
IC50 [6]: 2020 nM
Ratio IC50 (L929 [7]): 2.1
Ratio IC50 [10]: 4.5
Ratio IC50 (L929 [11]): 3.4
IC50 [22]: 2420 nM
IC50 [12]: 1400 nM
IC50 [13]: 2800 nM
IC50 [14]: 820 nM
Ratio IC50 (L929 [15]): 2.6
IC50 [16]: 910 nM
Ratio IC50 (V79 [17]): 1.4
Ratio IC50 (L929 [18]): 2.3
Ratio IC50 (L929 [19]): 1.5
Ratio IC50 (HL-60 [20]): 2.4
IC50 [21]: 620 nM
Ratio IC50 (PC-3): 2

C#Cc1cccc(NC2C3=C(OC2(C)C)c2ccccc2C(=O)C3=O)c1 (stereo unspecified)
IC50 (Mus musculus): 2500 nM
IC50 [5]: 2590 nM
Ratio IC50 (HCT-116 [23]): 1.68
IC50 [6]: 2160 nM
Ratio IC50 (HL-60 [9]): 10.7
IC50 [22]: 1480 nM
IC50 [12]: 1860 nM
IC50 [13]: 2800 nM
IC50 [14]: 260 nM
Ratio IC50 (L929 [15]): 9.6
IC50 [16]: 2530 nM
Ratio IC50 (V79 [17]): 1.1
Ratio IC50 (HCT-116 [24]): 1.45
Ratio IC50 (L929 [19]): 1.3
Ratio IC50 (HL-60 [20]): 8.3
IC50 [21]: 2040 nM
Ratio IC50 (PC-3): 1.5
Ratio IC50 (HCT-116 [25]): 1.89

[N-]=[N+]=NCC1CC2=C(O1)c1ccccc1C(=O)C2=O (stereo unspecified)
Ratio IC50 (V79 [1]): 2.1
Ratio IC50 (SF-295 [2]): 4.6
Ratio IC50 (OVCAR-8 [3]): 5.1
IC50 (Mus musculus): 1060 nM
Ratio IC50 (OVCAR-8 [4]): 2.3
IC50 [5]: 390 nM
IC50 [6]: 820 nM
Ratio IC50 (L929 [7]): 2.7
Ratio IC50 [10]: 4.6
Ratio IC50 (L929 [11]): 2.7
IC50 [22]: 630 nM
IC50 [12]: 510 nM
IC50 [13]: 1800 nM
IC50 [14]: 820 nM
Ratio IC50 (L929 [15]): 1.2
IC50 [16]: 350 nM
Ratio IC50 (V79 [17]): 1.6
Ratio IC50 (L929 [18]): 3
Ratio IC50 (HCT-116 [24]): 1.3
Ratio IC50 (L929 [19]): 2
Ratio IC50 (HL-60 [20]): 1
IC50 [21]: 390 nM
Ratio IC50 (PC-3): 3.5
Ratio IC50 (HCT-116 [25]): 2.8

O=C1C(Br)=C(NCc2cn(C[Se]c3ccccc3)nn2)C(=O)c2ccccc21
Ratio IC50 (V79 [1]): 2.1
IC50 (Mus musculus): 3300 nM
IC50 [5]: 1610 nM
Ratio IC50 (HCT-116 [23]): 1.9
IC50 [6]: 3030 nM
Ratio IC50 (L929 [7]): 2
Ratio IC50 (SF-295 [8]): 1.8
Ratio IC50 (HL-60 [9]): 3.4
Ratio IC50 [10]: 2.6
Ratio IC50 (L929 [11]): 2.3
IC50 [22]: 1670 nM
IC50 [12]: 2290 nM
IC50 [13]: 3860 nM
IC50 [14]: 1110 nM
Ratio IC50 (L929 [15]): 2.9
Ratio IC50 (HCT-116 [24]): 1.8
Ratio IC50 (HL-60 [20]): 2.7
IC50 [21]: 1430 nM

CC1(C)OC2=C(C(=O)C(=O)c3ccccc32)[C@@H](n2cc(C[Se]c3ccccc3)nn2)[C@@H]1Br
Ratio IC50 (V79 [1]): 1.6
Ratio IC50 (SF-295 [2]): 1.2
Ratio IC50 (OVCAR-8 [3]): 2
IC50 (Mus musculus): 1740 nM
Ratio IC50 (OVCAR-8 [4]): 2.3
IC50 [5]: 1520 nM
Ratio IC50 (HCT-116 [23]): 1.5
IC50 [6]: 2170 nM
Ratio IC50 (L929 [7]): 1.1
Ratio IC50 (HL-60 [9]): 1.5
Ratio IC50 (L929 [11]): 1.3
IC50 [22]: 1110 nM
IC50 [12]: 1900 nM
IC50 [14]: 1220 nM
Ratio IC50 (L929 [15]): 1.4
IC50 [16]: 920 nM
Ratio IC50 (V79 [17]): 1.1
Ratio IC50 (L929 [18]): 1.8
Ratio IC50 (HCT-116 [24]): 1.9
Ratio IC50 (L929 [19]): 0.9
Ratio IC50 (HL-60 [20]): 1.7
IC50 [21]: 1310 nM
Ratio IC50 (PC-3): 0.9

O=C1C=C(NCc2cn(C[Se]c3ccccc3)nn2)C(=O)c2ccccc21
Ratio IC50 (SF-295 [2]): 4.8
IC50 (Mus musculus): 3830 nM
IC50 [5]: 970 nM
Ratio IC50 (HCT-116 [23]): 2.2
IC50 [6]: 3990 nM
Ratio IC50 (L929 [7]): 3.9
Ratio IC50 (SF-295 [8]): 4.1
Ratio IC50 (HL-60 [9]): 4.2
IC50 [22]: 1720 nM
IC50 [12]: 2080 nM
IC50 [13]: 4750 nM
IC50 [14]: 1130 nM
Ratio IC50 (L929 [15]): 3.3
IC50 [16]: 1890 nM
Ratio IC50 (HCT-116 [24]): 2.3
Ratio IC50 (HL-60 [20]): 3.5
IC50 [21]: 3090 nM
Ratio IC50 (HCT-116 [25]): 2.7
